The list is not random: actives were taken first. Their share in the collection is about 2.8%.
TNAP inh hiacc – human TNAP enzyme inhibitors, primary screen, biochemical, luminescent, high phosphate acceptor level, uHTS. purified TNAP, CDP-star luminescence, 1 M DEA. inhibition, % at 20 µM. 0.03% of 200,000 active. Alkaline phosphatase, tissue-nonspecific isozyme (Homo sapiens), P05186;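 active means over 50% inhibition of tissue-nonspecific alkaline phosphatase at 20 µM in the single-dose screen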;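 further: plate controls were DMSO wells for no effect and EDTA-quenched wells as full inhibition for full effect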
Target sequence (P05186 whole entry, looked up): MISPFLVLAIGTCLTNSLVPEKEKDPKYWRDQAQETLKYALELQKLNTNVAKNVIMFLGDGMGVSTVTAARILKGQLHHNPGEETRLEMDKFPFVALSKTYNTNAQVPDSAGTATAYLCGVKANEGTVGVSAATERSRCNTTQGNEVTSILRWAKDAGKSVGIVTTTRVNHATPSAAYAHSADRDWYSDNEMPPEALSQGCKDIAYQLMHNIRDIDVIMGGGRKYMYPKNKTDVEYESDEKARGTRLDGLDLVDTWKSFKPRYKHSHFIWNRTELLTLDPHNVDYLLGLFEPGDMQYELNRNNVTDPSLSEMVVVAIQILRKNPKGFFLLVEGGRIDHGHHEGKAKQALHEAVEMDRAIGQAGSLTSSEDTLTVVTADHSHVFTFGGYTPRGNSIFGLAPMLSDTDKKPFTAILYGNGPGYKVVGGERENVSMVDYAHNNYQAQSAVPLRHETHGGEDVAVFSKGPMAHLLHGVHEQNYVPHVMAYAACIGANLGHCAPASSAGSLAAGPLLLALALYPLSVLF
TNAP inh noacc – human TNAP enzyme inhibitors, primary screen, biochemical, luminescent, no phosphate acceptor, uHTS; 0.26% of 200,000 active; purified TNAP, CDP-star luminescence, 30 min; inhibition, % at 20 µM; Alkaline phosphatase, tissue-nonspecific isozyme (Homo sapiens), P05186;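 active means tissue-nonspecific alkaline phosphatase inhibition above about 50% at 20 µM in the single-dose screen, limit read from the data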;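 further: 0% = DMSO negative control and 100% = EDTA positive control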
Yeast growth inh – growth inhibitors of yeast BB579 in restrictive medium, primary screen, yeast lifespan-shortening project, S. cerevisiae; OD615, 48 h; inhibition, % at 10 µM; 0.51% of 140,000 active;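 active means inhibition above a set limit, 3 SD over the mean compound inhibition, cut at about 44% in these data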
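Material: Saccharomyces cerevisiae DeaD strain BB579, replicative lifespan model yeast; buffer or medium: CSMM-D restrictive synthetic medium containing dextrose (glucose); compound: 10 µM single dose, DMSO 0.25%; timing: 48 h compound exposure at 30 °C after 4 h preincubation; signal: turbidity as optical density at 615 nm; benchmarks: positive control amphotericin B 10 µg/mL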
TNAP act hiacc – TNAP activators at high phosphate acceptor level, primary screen, biochemical, luminescence, uHTS | Alkaline phosphatase, tissue-nonspecific isozyme (Homo sapiens), P05186 | purified TNAP, CDP-star luminescence, 1 M DEA, 30 min; stronger effect = higher value; 0 = EDTA background, 1 = DMSO-only activity | activation factor at 20 µM | 200,000 tested, under 10 active | AID 1136, 2008;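 active means activation factor at least 2 at 20 µM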
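Dosing: 20 µM single point. System: human TNAP. Amount: TNAP 1/800 final. Incubation: 30 min, room temperature. Read-out: TNAP activation factor scaled between EDTA and DMSO control wells. Signal: luminescence from CDP-star hydrolysis. Medium: 1 M DEA, pH 9.8, Mg2+, Zn2+. Control set: EDTA negative control, DMSO positive control.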
RAM network inh – inhibitors of the yeast RAM network, primary screen, dse1pr::URA3 reporter, 5-FOA selection; 1.8% of 190,000 active; S. cerevisiae dse1pr::URA3 reporter, 5-FOA growth OD615, 2 d; analog-sensitive cbk1-as2 kinase mutant strain; AID 868, 2007; inhibition, % at 50 µM;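 active means inhibition above a set limit, 3 SD over mean compound inhibition, cut at about 8.4% in these data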;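 further: 0% = DMSO-only wells with no growth and 100% = 10 µM 1-NA-PP1 full growth; inhibition rescues growth on 5-FOA so higher OD means more RAM inhibition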
Yeast lifespan up – compounds extending yeast replicative lifespan, primary screen, S. cerevisiae, OD615; AID 775, 2007; inhibition of the nicotinamide effect, % at 10 µM; S. cerevisiae growth with nicotinamide; deaD strain in restrictive glucose medium; 0.68% of 130,000 active;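 active means inhibition above a set limit, placed 3 SD over the median of all compounds, cut at about 26% in these data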;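 further: 0% = nicotinamide-treated wells and 100% = cells grown without nicotinamide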
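Assay system: engineered S. cerevisiae DeaD replicative-lifespan strain, galactose-grown log-phase cells; Buffer or medium: CSMM-D glucose medium, restrictive; Probe or stimulus: nicotinamide 1.5 mM; Compound: single dose 10 µM compound, 0.25% DMSO; Schedule: 4 h preincubation then 48 h treatment at 30 °C; Technique: OD615 measurement.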
Starred values were filed as active, the others as inactive; · = no result given.

SMILES	TNAP inh hiacc	TNAP inh noacc	Yeast growth inh	TNAP act hiacc	RAM network inh	Yeast lifespan up
COn1c(SC2CCCCC2)nc2ccccc2c1=O	-7.6	-7.2	-21.5	1.1	-0.3	45.8*
Cc1ncc(C23CC4CC(CC(C4)C2)C3)[nH]1	-12.9	-26.5	-34.3	1.1	0.5	151.9*
COc1cccc(-c2nc(CSCC(=O)N3CCc4ccccc43)c(C)o2)c1	-1.0	14.6	-29.6	1	8.8*	-5.8
CC1(C(=O)CSc2n[nH]c(-c3ccccc3Cl)n2)CCC(=O)O1 (stereo unspecified)	-3.5	53.8*	-3.3	1	-1.8	-15.0
COc1ccc2cc(CCNC(=O)C3CCCC3)c(=O)[nH]c2c1	-4.5	-14.4	21.4	1	1.4	-3.1
CCNC(=S)Nc1cc(-c2ccc(Cl)cc2)[nH]n1	-3.2	-2.7	·	1	1.6	·
c1ccc2[nH]c3cc4ncnc4cc3nc2c1	1.7	-87.4	-26.5	1	0.5	-5.4
C=C(C)COc1ccc(-c2[nH]ncc2-c2ccccc2OC)c(O)c1	-1.5	-10.7	89.7*	1	-0.7	-10.7
Cn1cc(CNCc2cnc3ccccn23)c(-c2ccc(Oc3ccccc3)cc2)n1	39.2	74.1*	·	0.6	1.9	·
O=C(NCCc1cn2ccccc2n1)C1CCCCC1	-4.6	-4.0	5.0	1	0.2	-7.0
COc1ccc(N(CC(=O)NC2CCCC2)C(=O)Cn2nnc(-c3ccc(F)cc3)n2)cc1OC	-5.4	-10.0	-51.7	1.1	9.3*	-16.3
COc1ccc(C(=O)Nc2n[nH]c(-c3ccncc3)n2)cc1	2.0	91.8*	-48.7	1	0.8	-22.2
CC(C)(C)C(=O)/C=C(N)/C=C/c1ccccc1	-1.1	-4.0	-66.9	1	6.8	-13.7
O=C(OCC(=O)N1CCCCCC1)c1n[nH]c(=O)c2ccccc12	-6.9	-7.2	-31.3	1.1	0.6	-12.6
CCOC(=O)N1CCN(c2cc(NCCC(=O)O)c3c4c(onc24)-c2ccccc2C3=O)CC1	18.7	22.2	-33.1	0.8	9.4*	20.4
Cn1c(/C=C(\C#N)C(N)=S)ccc1-c1ccc(Br)cc1	9.3	-2.0	·	0.9	9.6*	·
C=CCn1c(SCC(=O)Nc2sc(C)c(C)c2C(=O)OCC)nnc1-c1sc(N)nc1C	-1.9	-9.2	-27.6	1	11.1*	-6.3
Cn1nc(C(=O)OCC(=O)NC2CCS(=O)(=O)C2)c2ccccc2c1=O (stereo unspecified)	-5.6	-15.6	·	1.1	1.0	·
CCOC(=O)c1c(-c2ccco2)csc1NC(=O)CSc1nnc(N)s1	-1.7	-4.8	-28.9	1	10.2*	-13.6
COc1ccc(C2C(=O)c3ccccc3C2=O)cc1OC	4.3	-3.6	·	1	1.1	·
Cc1nonc1NC(=O)c1ccc(Cl)c(S(=O)(=O)N2CCCCC2)c1	0.0	-7.2	-8.2	1	0.0	-9.0
NNc1ncnc2sc3c(c12)CCC3	0.1	87.6*	·	1	1.4	·
CCN(CC)C(=S)SCC(=O)c1ccc(F)cc1	1.6	52.4*	-15.2	1	-1.2	-10.1
Cc1cccc(C(=O)Nc2nccs2)c1[N+](=O)[O-]	-2.4	-2.7	-13.0	1	3.4	4.8
NC1=NC(=O)/C(=C/c2cn(CCC(=O)O)nc2-c2ccc(Cl)cc2)S1	8.2	-9.6	-20.1	0.9	8.6*	2.0
SMILES	TNAP inh hiacc	TNAP inh noacc	Yeast growth inh	TNAP act hiacc	RAM network inh	Yeast lifespan up
CC1Nc2ccccc2C(=O)N1NS(=O)(=O)c1ccccc1 (stereo unspecified)	0.1	-6.1	13.4	1	1.7	0.6
Oc1ccc(-c2csc(-c3ccccc3)n2)cc1O	12.8	41.7	82.6*	0.9	-1.8	-20.4
CCOCCCNCc1cc(Cl)cc(Cl)c1OCC	3.6	-3.2	·	1	0.6	·
CNc1ccc(Br)cc(C(=O)/C=C/c2cccc(OC)c2)c1=O	9.3	13.8	-32.3	0.9	-0.5	·
COC(=O)c1cc(-c2ccc(Cl)cc2Cl)n[nH]1	2.5	81.4*	·	1	2.3	·
Cc1cccc(OCC(=O)NC(=S)Nc2ccc(S(=O)(=O)NC3CCCCC3)cc2)c1	-0.5	6.3	-70.7	1	6.4	-11.8
C=CCn1c(=N)n(CC(=O)c2ccc(Br)s2)c2ccccc21	-1.2	-4.6	-28.1	1	1.8	1.5
COc1cccc(-c2nnc(SCC(=O)N3CCCc4ccccc43)o2)c1	-4.1	-9.6	-40.3	1	8.5*	-12.4
O=C(NCCCN1CCN(c2cccc(Cl)c2)CC1)C1CCC(=O)N1Cc1ccccc1Cl (stereo unspecified)	-3.9	-7.0	-55.6	1	0.7	-2.4
O=C(Nc1ccc(Cl)cc1)ON=C1CCCC1	0.2	-4.1	99.1*	1	-0.8	-9.5
Cc1cc(=O)oc2cc(OCC(=O)N/N=C/c3cc([N+](=O)[O-])ccc3O)ccc12	13.1	88.8*	-20.1	0.9	2.2	-2.6
CC(C)(C)[C@]1(O)CCN2C[C@H]3c4ccccc4CCc4cccc(c43)[C@@H]2C1	-1.2	-4.9	-32.5	1	1.1	7.9
O=Cc1ccccc1OCc1nnsc1Cl	-1.2	-8.2	·	1	1.0	·
O=C(CCC(=O)OCC(=O)c1ccc(Br)cc1)Nc1cccc2cccnc12	-1.1	-7.0	-25.4	1	4.3	-16.2
CCOC(=O)c1cc2c(=O)n3ccccc3nc2n(C(C)C)c1=NC(=O)c1c(-c2c(F)cccc2Cl)noc1C	5.5	-5.4	-21.7	0.9	10.0*	0.8
O=C(Nc1cccc(C(=O)O)c1)/C(=C/c1ccc([N+](=O)[O-])cc1)NC(=O)c1ccccc1	-6.2	-10.3	·	1.1	9.9*	·
Cc1ccc2oc(=O)c3cnn(CC(=O)N(CCCN4CCOCC4)Cc4ccco4)c3c2c1	0.9	-8.6	-43.2	1	2.2	3.1
CCOc1cc(N2CCOCC2)c(OCC)cc1NC(C)C(=O)N1CCC(C)CC1 (stereo unspecified)	1.2	-5.2	-9.2	1	2.4	-4.5
O=C(CN(Cc1ccccc1)S(=O)(=O)c1cccc(C(F)(F)F)c1)NC1CCCCC1	-3.3	-15.1	-41.3	1	8.8*	10.0
CCCC(=O)Nc1cc(C)c(NC(=O)C23CC4CC(CC(C4)C2)C3)cn1	-2.3	-1.6	-24.8	1	2.3	11.9
O=C(CN(CC1CCCO1)C(=O)c1nsc(Cl)c1Cl)NC1CCCC1 (stereo unspecified)	-5.0	-4.3	·	1.1	4.1	·
Cc1ccc(OCCN2CCN(CC(O)Cn3c4ccccc4c4ccccc43)CC2)cc1 (stereo unspecified)	3.0	-3.5	1.0	1	-0.1	-3.6
CCNC(=O)COC(=O)c1cc(C)n(-c2ccccc2)c1C	-8.5	-10.6	·	1.1	0.0	·

From PubChem BioAssay
